We go through nine compounds from ChEMBL document CHEMBL4834405, “Structure-Based Design of High-Affinity Macrocyclic FKBP51 Inhibitors” (J Med Chem, 2021).

Some results are limits rather than exact numbers.

A short description of test [1]: (§1) Selectivity ratio of Kd for displacement of fluorescent tracer 5-(3-(4-((1S,5S,6S)-10-(3,5-dichlorophenylsulfonyl)-2-oxo-3-(pyridin-3-ylmethyl)-3,10-diazabicyclo[4.3.1]decan-5-yl)-1H-1,2,3-triazol-1-yl)propylcarbamoyl)-2-(6-(dimethylamino)-3-(dimethyliminio)-3H-xanthen-9-yl)benzoate from recombinant full length C-terminal FLAG-tagged FJBP12 to Kd for displacement of fluorescent tracer 5-(3-(4-((1S,5S,6S)-10-(3,5-dichlorophenylsulfonyl)-2-oxo-3-(pyridin-3-ylmethyl)-3,10-diazabicyclo[4.3.1]decan-5-yl)-1H-1,2,3-triazol-1-yl)propylcarbamoyl)-2-(6-(dimethylamino)-3-(dimethyliminio)-3H-xanthen-9-yl)benzoate from recombinant full length C-terminal FLAG-tagged FKBP51 (unknown origin).

The nature of test [2]: as §1, with “FKBP12.6 (unknown origin)” for “FJBP12”.
Test [3] concerns the target Peptidyl-prolyl cis-trans isomerase FKBP1A (Homo sapiens, UniProt P62942). Put plainly: Displacement of fluorescent tracer 5-(3-(4-((1S,5S,6S)-10-(3,5-dichlorophenylsulfonyl)-2-oxo-3-(pyridin-3-ylmethyl)-3,10-diazabicyclo[4.3.1]decan-5-yl)-1H-1,2,3-triazol-1-yl)propylcarbamoyl)-2-(6-(dimethylamino)-3-(dimethyliminio)-3H-xanthen-9-yl)benzoate from recombinant full length C-terminal FLAG-tagged FKBP12 (unknown origin) expressed in Escherichia coli BL21 ([…]) cells incubated for 30 mins by fluorescence polarisation competition binding assay. In a few lines: (§2)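 Competitive FP in 150 mM NaCl, 20 mM HEPES pH 8.0, 0.002% Triton X-100. Ligand 1:1 serially diluted in DMSO and premixed with fluorescent tracer, tracer working solution 11.9 nM (FKBP12.6, 51FK1, 52FK1) or 5.95 nM (FKBP12) before final 10-fold dilution into protein. 30 min at room temperature, read at ex/em 535/590 nm. Weighted SD from at least two independent runs.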
For orientation: Polarisation of emitted light reports the rotation of a fluorescent probe.

Test [4] addresses T1, Peptidyl-prolyl cis-trans isomerase FKBP5 (Homo sapiens, UniProt Q13451).
T1 sequence (Q13451 whole entry): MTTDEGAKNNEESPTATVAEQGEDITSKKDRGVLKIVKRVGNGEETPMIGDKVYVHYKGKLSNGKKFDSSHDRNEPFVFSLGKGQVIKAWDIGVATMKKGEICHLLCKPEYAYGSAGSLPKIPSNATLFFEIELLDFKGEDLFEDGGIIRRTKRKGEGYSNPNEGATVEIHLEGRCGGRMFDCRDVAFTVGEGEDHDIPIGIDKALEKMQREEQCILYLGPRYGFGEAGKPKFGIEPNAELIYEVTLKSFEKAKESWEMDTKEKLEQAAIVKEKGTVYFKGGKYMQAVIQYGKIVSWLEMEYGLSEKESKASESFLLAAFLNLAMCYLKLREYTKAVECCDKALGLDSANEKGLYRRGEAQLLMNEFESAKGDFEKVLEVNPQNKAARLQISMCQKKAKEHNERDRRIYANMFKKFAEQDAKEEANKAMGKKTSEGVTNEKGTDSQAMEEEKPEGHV
The test can be described thus: Displacement of fluorescent tracer 5-(3-(4-((1S,5S,6S)-10-(3,5-dichlorophenylsulfonyl)-2-oxo-3-(pyridin-3-ylmethyl)-3,10-diazabicyclo[4.3.1]decan-5-yl)-1H-1,2,3-triazol-1-yl)propylcarbamoyl)-2-(6-(dimethylamino)-3-(dimethyliminio)-3H-xanthen-9-yl)benzoate from recombinant full length C-terminal FLAG-tagged FKBP51 (unknown origin) expressed in Escherichia coli BL21 (DE3) cells incubated for 30 mins by fluorescence polarisation competition binding assay.

A short description of test [5]: as §1, with “FKBP52 (unknown origin)” for “FJBP12”.
Test [6] has as its target T2, Peptidyl-prolyl cis-trans isomerase FKBP4 (Homo sapiens, UniProt Q02790).
T2 sequence (Q02790 whole entry): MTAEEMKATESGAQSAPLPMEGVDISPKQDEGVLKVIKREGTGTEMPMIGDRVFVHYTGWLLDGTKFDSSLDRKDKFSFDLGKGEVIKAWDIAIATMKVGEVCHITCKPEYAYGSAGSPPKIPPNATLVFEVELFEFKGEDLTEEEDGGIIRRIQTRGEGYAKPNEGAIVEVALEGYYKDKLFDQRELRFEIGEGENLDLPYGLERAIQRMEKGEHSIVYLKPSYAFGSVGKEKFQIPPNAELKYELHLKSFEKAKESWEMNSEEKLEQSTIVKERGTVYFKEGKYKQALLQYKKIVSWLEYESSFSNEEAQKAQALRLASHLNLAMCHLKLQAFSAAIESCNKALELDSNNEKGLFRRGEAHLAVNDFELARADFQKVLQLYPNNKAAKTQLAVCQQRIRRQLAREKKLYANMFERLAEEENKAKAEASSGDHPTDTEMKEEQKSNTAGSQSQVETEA
Put plainly: Displacement of fluorescent tracer 5-(3-(4-((1S,5S,6S)-10-(3,5-dichlorophenylsulfonyl)-2-oxo-3-(pyridin-3-ylmethyl)-3,10-diazabicyclo[4.3.1]decan-5-yl)-1H-1,2,3-triazol-1-yl)propylcarbamoyl)-2-(6-(dimethylamino)-3-(dimethyliminio)-3H-xanthen-9-yl)benzoate from recombinant full length C-terminal FLAG-tagged FKBP52 (unknown origin) expressed in Escherichia coli BL21 (DE3) cells incubated for 30 mins by fluorescence polarisation competition binding assay. In a few lines:
as §2

Test [7] deals with Peptidyl-prolyl cis-trans isomerase FKBP1B (Homo sapiens, UniProt P68106). The test can be described thus: Displacement of fluorescent tracer 5-(3-(4-((1S,5S,6S)-10-(3,5-dichlorophenylsulfonyl)-2-oxo-3-(pyridin-3-ylmethyl)-3,10-diazabicyclo[4.3.1]decan-5-yl)-1H-1,2,3-triazol-1-yl)propylcarbamoyl)-2-(6-(dimethylamino)-3-(dimethyliminio)-3H-xanthen-9-yl)benzoate from recombinant full length C-terminal FLAG-tagged FKBP12.6 (unknown origin) expressed in Escherichia coli BL21 (DE3) cells incubated for 30 mins by fluorescence polarisation competition assay. In a few lines:
as §2

Peptidyl-prolyl cis-trans isomerase FKBP1B, sequence (P68106 whole entry): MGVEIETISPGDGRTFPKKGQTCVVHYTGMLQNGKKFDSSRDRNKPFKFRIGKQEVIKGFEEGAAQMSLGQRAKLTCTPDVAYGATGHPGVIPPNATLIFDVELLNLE
Peptidyl-prolyl cis-trans isomerase FKBP1A, sequence (P62942 whole entry): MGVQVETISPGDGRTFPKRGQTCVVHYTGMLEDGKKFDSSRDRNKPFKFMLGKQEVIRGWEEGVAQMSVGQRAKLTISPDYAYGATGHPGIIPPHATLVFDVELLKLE

Take `COc1ccc(CC[C@H]2OC(=O)[C@@H]3CCCCN3C(=O)[C@@H](C3CCCCC3)c3cc(OC)c(OC)c(c3)OC[C@H](O)[C@@H](O)COc3cccc2c3)cc1OC`: the Selectivity ratio was found to be 2.6 in test [1], 1.1 in test [2] and 227 in test [5]. Besides, the Kd (as a rule, the concentration at which binding is half-saturated) in test [3] amounted to 44 nM; in test [4], 17 nM; in test [6], 3850 nM; in test [7] it was 19 nM.
With `COc1ccc(CC[C@H]2OC(=O)[C@@H]3CCCCN3C(=O)[C@@H](C3CCCCC3)c3cc(OC)c(OC)c(c3)OCCC(=O)CCOc3cccc2c3)cc1OC`, the Selectivity ratio came out at 4.8 in test [1], 2.5 in test [2] and 175 in test [5]. In addition, the Kd in test [3] was determined as 38 nM; in test [4], 8 nM; in test [6], 1400 nM; in test [7], 20 nM.
With `COc1ccc(CC[C@H]2OC(=O)[C@@H]3CCCCN3C(=O)[C@@H](C3CCCCC3)c3cc(OC)c(OC)c(c3)OCCCCCOc3cccc2c3)cc1OC`, the Selectivity ratio in test [1] was 2.7; in test [2], 2.2; in test [5], over 217. Further, the Kd is 126 nM in test [3], 46 nM in test [4], over 10000 nM in test [6] and 100 nM in test [7].
In the case of `COc1ccc(CC[C@H]2OC(=O)[C@@H]3CCCCN3C(=O)[C@@H](C3CCCCC3)c3cc(OC)c(c(OC)c3)OCCOCCCCOc3cccc2c3)cc1OC`, the Selectivity ratio was 8 in test [1], 3.1 in test [2] and over 72 in test [5]. Moreover, the Kd in test [3] was 1110 nM; in test [4], 138 nM; in test [6], over 10000 nM; in test [7], 429 nM.
As to `COc1ccc(CC[C@H]2OC(=O)[C@@H]3CCCCN3C(=O)[C@@H](C3CCCCC3)c3cc(OC)c(OC)c(c3)OCCOc3cccc2c3)cc1OC`, the Selectivity ratio in test [1] was 4.5; in test [2], 1.5; in test [5] it was over 165. Further, the Kd in test [3] was found to be 247 nM; in test [4], 55 nM; in test [6], 9090 nM; in test [7], 82 nM.
Take `COc1ccc(CC[C@H]2OC(=O)[C@@H]3CCCCN3C(=O)[C@@H](C3CCCCC3)c3cc(OC)c(c(OC)c3)OC/C=C\COc3cccc2c3)cc1OC`: the Selectivity ratio in test [1] is 12.2; in test [2], 9.8; in test [5], over 149. The Kd is 815 nM in test [3], 67 nM in test [4], over 10000 nM in test [6] and 658 nM in test [7].
For the compound `COc1ccc(CC[C@H]2OC(=O)[C@@H]3CCCCN3C(=O)[C@@H](C3CCCCC3)c3cc(OC)c(c(OC)c3)OCCC(=O)COc3cccc2c3)cc1OC`, the Selectivity ratio came out at 7.8 in test [1], 3.4 in test [2] and 425 in test [5]. The Kd in test [3] was 86 nM; in test [4] it was 11 nM; in test [6], 4670 nM; in test [7], 38 nM.
Take `COc1ccc(CC[C@H]2OC(=O)[C@@H]3CCCCN3C(=O)[C@@H](C3CCCCC3)c3cc(OC)c(OC)c(c3)OCC/C=C\COc3cccc2c3)cc1OC`: the Selectivity ratio was 2 in test [1], 1.6 in test [2] and over 141 in test [5]. Also, the Kd was 139 nM in test [3], 71 nM in test [4], over 10000 nM in test [6] and 116 nM in test [7].
In the case of `COc1ccc(CC[C@H]2OC(=O)[C@@H]3CCCCN3C(=O)[C@@H](C3CCCCC3)c3cc(OC)c(OC)c(c3)OCC/C=C/COc3cccc2c3)cc1OC`, the Selectivity ratio in test [1] was 5.2; in test [2], 6.3; in test [5], over 89. The Kd in test [3] is 588 nM; in test [4], 113 nM; in test [6], over 10000 nM; in test [7], 709 nM.
